# Screening results from PubChem BioAssay.
# NR2E3 ag-1: activates human photoreceptor nuclear receptor NR2E3; Q9Y5X4; GST-NR2E3/biotin-RetCOR TR-FRET, 1536-well; inhibition of corepressor binding, % at 4.78 µM; 320,000 compounds, 0.12% hits; AID 2300;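 active = percent inhibition above the cutoff of mean plus 3 SD of all tested compounds, set per screening campaign, cut at about 20% in these data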;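 also: 0% = DMSO wells and 100% = biotin wells as full block of FRET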
#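 Material: NR2E3–RetCOR corepressor complex | Quantity: 1.35 nM GST-tagged NR2E3 final | Schedule: 5 h at 4 °C | Replication: Singlicate compound wells | Reagent: RetCOR corepressor, biotinylated, 7 nM | Controls: Biotin wells as high control, 0.6% DMSO wells as low control | Signal: TR-FRET, Eu(K)-anti-GST donor, streptavidin-D2 acceptor, ex 340, em 617/671 nm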
# PG9 binder: PG9 antibody binding by small molecule; TR-FRET gp120-PG9 antibody binding; inhibition, % at 6.7 µM; 360,000 compounds, 0.43% hits; in the data active = inhibition above about 8.5%
# NR1D1 modulator: Rev-erb alpha (human) modulation; 370,000 compounds, 0.79% hits; activity, % at 10 µM; Rev-erbα–FITC-DNA binding, fluorescence polarization, 90 min;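 active = activity above about 14%, limit read from the data; passing the limit was not always enough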;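 also: 0% = DMSO wells with 35 nM protein and 100% = DMSO wells with 750 nM protein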
# Target sequence (P20393 whole entry, looked up): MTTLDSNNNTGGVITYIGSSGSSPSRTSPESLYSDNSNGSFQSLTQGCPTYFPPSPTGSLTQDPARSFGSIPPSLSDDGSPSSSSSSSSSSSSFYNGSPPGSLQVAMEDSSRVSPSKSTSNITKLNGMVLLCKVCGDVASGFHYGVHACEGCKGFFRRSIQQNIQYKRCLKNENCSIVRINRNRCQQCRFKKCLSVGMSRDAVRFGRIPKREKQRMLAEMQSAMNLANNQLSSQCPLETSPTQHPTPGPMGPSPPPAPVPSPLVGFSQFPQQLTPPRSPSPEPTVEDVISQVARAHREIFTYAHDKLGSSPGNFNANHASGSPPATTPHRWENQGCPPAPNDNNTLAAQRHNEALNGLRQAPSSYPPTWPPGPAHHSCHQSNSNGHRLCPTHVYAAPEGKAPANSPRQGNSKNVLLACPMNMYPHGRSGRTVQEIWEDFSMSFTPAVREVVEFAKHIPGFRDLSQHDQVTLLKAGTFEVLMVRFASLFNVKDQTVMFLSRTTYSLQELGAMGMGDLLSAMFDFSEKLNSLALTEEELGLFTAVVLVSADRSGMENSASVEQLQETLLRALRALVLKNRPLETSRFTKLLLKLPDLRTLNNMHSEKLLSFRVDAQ
# NR2E3 ag-2: agonists of human NR2E3 nuclear receptor | Q9Y5X4 | CHO-S Gal4-NCOR/VP16-NR2E3 two-hybrid, luciferase | inhibition of corepressor binding, % at 3.98 µM | 360,000 compounds, 0.35% hits | AID 602229;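 active = inhibition above the mean of all tested compounds plus 3 SD, cut at about 70% in these data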;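 also: 0% = DMSO with NR2E3 transfected cells and 100% = cells lacking NR2E3 construct; higher means lower luciferase signal from less NR2E3 corepressor binding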
# Rev-erbA confirm: Rev-erb alpha (human) modulation, hit confirmation. shares compounds with NR1D1 modulator. Rev-erb alpha FITC-DNA binding, fluorescence polarization, 90 min. activation, % at 25 µM. 3,000 compounds, 61% hits;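 active = activation at or above a set limit, or at least 3 SD above the negative control mean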;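 also: 0% = 35 nM protein with DMSO and 100% = 750 nM protein high control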
# RORg DNA counter: counter-screen for Rev-erb alpha modulators: RORgamma DNA binding | IC50, µM | purified RORgamma protein-FITC-DNA binding, fluorescence polarization | shares compounds with NR1D1 modulator | 910 compounds, 8% hits;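 active = Compounds whose fitted half-maximal concentration for disrupting protein-DNA binding is below 10 micromolar; the record names Rev-erb in its text, so the target is in doubt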
# * = called active by the depositor; · = no result given; ! = not active in a repeat. A selection: hits, their analogues and other compounds. The true share with any hit is near 1.5%.
SMILES,NR2E3 ag-1,PG9 binder,NR1D1 modulator,NR2E3 ag-2,Rev-erbA confirm,others
O=C(CCCn1c(=S)[nH]c2cc3c(cc2c1=O)OCO3)NCCc1ccc(Cl)cc1,·,3.6,17.6,15.5,·,
COc1cccc(NS(=O)(=O)c2ccc3[nH]cc(C(=O)NCCC(C)C)c(=O)c3c2)c1,0.9,7.8,1.9,5.5,·,
Clc1cccc2sc(-c3nnc(-c4ccccc4)o3)c(Cl)c12,0.9,1.0,37.9*,-41.9,31.0*,
Cc1ccc(N=Cc2c(O)c3ccccc3oc2=O)c(C)c1,-1.9,0.8,46.4*,-19.1,24.9*,
COc1ccc(NC(=O)C2Cc3c(-c4ccc(NC(C)=O)cc4)ccnc3O2)cc1OC (stereo not given),·,-0.5,2.9,0.7,·,
CCOc1ccc(-c2nc(S(=O)(=O)c3ccccc3)c(NC)o2)cc1,1.2,-1.6,46.7*,-20.0,12.1,
CSc1ccccc1-c1nnc(-c2ccc(Cl)c(Cl)c2)o1,1.9,0.2,46.6*,-25.4,51.0*,RORg DNA counter=>40
COc1ccc(N2CCN(c3oc(-c4ccc(OC)c(OC)c4)nc3C#N)CC2)cc1,2.3,0.3,58.0*,-8.3,-1.4,
CCOc1cc(CCNC(=O)c2cc3sccc3n2CC)ccc1OC,·,·,4.7,·,·,
CCOc1ccc(Oc2c(Cl)c(Br)nn(Cc3cccc4ccccc34)c2=O)cc1,·,·,2.0,·,·,
COc1ccccc1Oc1ccc2c(c1)C(=O)N(c1ccc(C)cc1)C2=O,-0.7,0.7,28.4*,-49.6,30.7*,
NS(=O)(=O)c1ccc2nc(NC(=O)c3ccc4ncsc4c3)sc2c1,-1.0,·,·,-14.1,·,
COC(=O)Cn1cc(/C=C/c2cc[n+](C)cc2)c2ccccc21,-7.0,-2.6,54.9*,-6.1,63.3*,RORg DNA counter=>40
COC(=O)[C@@]12CCCCN1[C@H](c1ccc(-c3cc(C(C)=O)cs3)cc1)[C@H]1C(=O)N(C)C(=O)[C@H]12,2.8,0.5,30.5*,-5.3,21.8*,
S=c1[nH]c(-c2ccc(Br)cc2)cn1CCc1ccccc1,0.8,1.4,17.2*,-2.6,28.4*,
NC(=S)N=Nc1c(O)n(CCCl)c2ccccc12,4.5,-4.1,9.6,2.1,·,
CC(C)=CCC/C(C)=C/C=C/C(C)=C/C=C/C(C)=C/C=C/C=C(C)/C=C/C=C(C)/C=C/C=C(\C)CCC=C(C)C,·,·,1.4,·,·,
Cc1cc(N2C(=O)C(O)=C(C(=O)c3ccco3)C2c2cccc(Cl)c2)no1 (stereo not given),9.1,3.4,-1.2,-9.8,·,
CC1(C)CC(=O)c2c(O)cc(OCC(=O)Nc3ccc(S(N)(=O)=O)cc3)cc2O1,3.9,-0.1,8.2,-26.6,·,
Cc1ccc(NC(=O)c2ccc3nsnc3c2)c(Cl)c1,-6.0,-4.5,26.6*,-154.8,16.2,
CCOc1ccc(NC(=O)c2ccc(NC(=O)c3cn4c5c(c(N6CCN(C)CC6)c(F)cc5c3=O)OCC4C)cc2)cc1 (stereo not given),3.2,-1.4,70.2*,-8.0,40.6*,
COC(=O)[C@@]12CCCCN1[C@H](c1ccc(-c3cc(C(C)=O)cs3)c(OC)c1)[C@H]1C(=O)N(C)C(=O)[C@H]12,-1.0,-3.4,40.7*,-12.1,34.4*,
COc1ccc(S[C@]2(C(=O)N3CCN(C(C)=O)CC3)CC(=O)N(C(=O)c3ccccc3)[C@@H]2c2ccc(OC)cc2)cc1,·,·,0.1,·,·,
COc1cc(NC(=O)c2nccn2C)cc(C(=O)Nc2cccc(C(F)(F)F)c2)c1,3.4,-1.6,19.1*!,-28.7,15.0*,
O=C(Nc1ccc2oc(-c3ccc(F)cc3)nc2c1)c1ccccc1F,-5.5,6.4,40.6*,-13.4,25.2*,
CCCCCCCCCCCCCCCCCCCCCCCCCCCCO,·,·,-4.9,·,·,
COCO[C@@H]1CC(CO)=C[C@H]2OCO[C@H]21,·,·,-4.6,·,·,
CCC(C)Sc1ccc([C@@H]2[C@H]3C(=O)N(CC)C(=O)[C@H]3[C@]3(C(=O)OC)CCCCN23)cc1 (stereo not given in full),1.0,-0.1,15.7*,-23.5,8.0,
C1COC(NC(C2CC2)C2CC2)=N1,1.1,-0.3,16.7*,9.1,-6.8,
CCOC(=O)N1CCN(c2c(-c3ccccc3)c3cc(Cl)ccc3[nH]c2=O)CC1,5.7,0.9,33.3*,32.4,-1.3,
